Converted amounts (≈) assume the structure as drawn.
biological target: T1, C-C chemokine receptor type 4 (Homo sapiens, UniProt P51679); assay: Antagonist activity at CCR4 receptor in human whole blood assessed as F-actin polymerization after 30 mins by FACS-based flow cytometric analysis; conditions: not given
T1 sequence (P51679 whole entry): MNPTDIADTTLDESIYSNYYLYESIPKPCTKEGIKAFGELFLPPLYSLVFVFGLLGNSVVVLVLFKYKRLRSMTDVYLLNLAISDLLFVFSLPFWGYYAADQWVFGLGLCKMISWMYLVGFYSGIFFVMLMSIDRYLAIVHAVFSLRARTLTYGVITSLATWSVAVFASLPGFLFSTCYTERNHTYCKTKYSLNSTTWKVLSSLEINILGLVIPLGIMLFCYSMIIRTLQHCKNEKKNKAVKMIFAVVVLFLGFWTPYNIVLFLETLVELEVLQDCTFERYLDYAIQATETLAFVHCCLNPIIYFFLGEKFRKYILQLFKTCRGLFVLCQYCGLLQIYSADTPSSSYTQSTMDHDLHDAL

pA2	Structure (SMILES)
6.6	COc1cccc2c1c(NS(=O)(=O)c1ccc(Cl)s1)nn2Cc1cccc(CNC(=O)C2COCCN2C)c1 (single isomer, unassigned; isomer A)

same assay, conditions: read-out: pA2 (converted)

Kb [nM]	Structure (SMILES)
1000	COc1cccc2c1c(NS(=O)(=O)c1ccc(Cl)s1)nn2Cc1cccc(CNC(=O)C2COC2)c1
501	COc1cccc2c1c(NS(=O)(=O)c1ccc(Cl)s1)nn2Cc1cccc(CNC(=O)C2CCOCC2)c1
> 10000	COc1cccc2c1c(NS(=O)(=O)c1ccc(Cl)s1)nn2Cc1cc(CNC(C)=O)ccn1
1000	COc1cc(F)cc2c1c(NS(=O)(=O)c1ccc(Cl)s1)nn2Cc1cccc(CNC(C)=O)c1
562	COc1cccc2c1c(NS(=O)(=O)c1ccc(Cl)s1)nn2Cc1cccc(CNC(=O)[C@H]2COCCN2)c1
794	COc1cccc2c1c(NS(=O)(=O)c1ccc(Cl)s1)nn2Cc1cccc(CNC(=O)C2CCCO2)c1 (stereo not given)
631	COc1c(F)ccc2c1c(NS(=O)(=O)c1ccc(Cl)s1)nn2Cc1cccc(CNC(=O)C(C)(C)O)c1
3160	COc1c(F)ccc2c1c(NS(=O)(=O)c1ccc(Cl)s1)nn2Cc1cccc(CNC(C)=O)c1

system: not listed separately; assay: Kinetic solubility of the compound by chemiluminescent nitrogen detection assay; format: physicochemical; conditions: not given

Kinetic_solubility	Structure (SMILES)
>= 203 ug ml-1	COc1cccc2c1c(NS(=O)(=O)c1ccc(Cl)s1)nn2Cc1cccc(CNC(=O)C2COCCN2C)c1 (single isomer, unassigned; isomer A)

same assay, conditions: read-out: Kinetic_solubility

solubility kinetic [µg/mL]	Structure (SMILES)
≥ 173	COc1cccc2c1c(NS(=O)(=O)c1ccc(Cl)s1)nn2Cc1cccc(CNC(=O)C2COC2)c1
≥ 193	COc1cccc2c1c(NS(=O)(=O)c1ccc(Cl)s1)nn2Cc1cccc(CNC(=O)C2CCOCC2)c1
≥ 182	COc1cccc2c1c(NS(=O)(=O)c1ccc(Cl)s1)nn2Cc1cccc(CNC(C)=O)n1
122 (≈ 235 µM)	COc1cccc2c1c(NS(=O)(=O)c1ccc(Cl)s1)nn2Cc1cccc(CNC2COC2)c1
≥ 141	COc1cccc2c1c(NS(=O)(=O)c1ccc(Cl)s1)nn2Cc1cc(CNC(C)=O)ccn1
57 (≈ 110 µM)	CC(=O)NCc1cccc(Cn2nc(NS(=O)(=O)c3ccc(Cl)s3)c3c(C(C)=O)cccc32)c1
≥ 161	COc1cc(F)cc2c1c(NS(=O)(=O)c1ccc(Cl)s1)nn2Cc1cccc(CNC(C)=O)c1
≥ 250	COc1cccc2c1c(NS(=O)(=O)c1ccc(Cl)s1)nn2Cc1cccc(CNC(=O)[C@H]2COCCN2)c1
≥ 161	COc1cccc2c1c(NS(=O)(=O)c1ccc(Cl)s1)nn2Cc1ccnc(CNC(C)=O)c1
≥ 153	COc1cccc2c1c(NS(=O)(=O)c1ccc(Cl)s1)nn2Cc1cccc(CNC(=O)C2CCCO2)c1 (stereo not given)
≥ 177	COc1ccc(F)c2c1c(NS(=O)(=O)c1ccc(Cl)s1)nn2Cc1cccc(CNC(C)=O)c1
≥ 174	COc1c(F)ccc2c1c(NS(=O)(=O)c1ccc(Cl)s1)nn2Cc1cccc(CNC(=O)C(C)(C)O)c1
≥ 199	COc1c(F)ccc2c1c(NS(=O)(=O)c1ccc(Cl)s1)nn2Cc1cccc(CNC(C)=O)c1
124 (≈ 227 µM)	COc1cccc2c1c(NS(=O)(=O)c1ccc(Cl)s1)nn2Cc1cccc(CNC(=O)C2CCO2)c1 (stereo not given)

system: not listed separately; assay: Lipophilicity, log D of the compound by chromatographic analysis; format: physicochemical; conditions: not given
How it was run: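 Chromatographic log D measured at pH 7.4.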

chromatographic logD	Structure (SMILES)
4	COc1cccc2c1c(NS(=O)(=O)c1ccc(Cl)s1)nn2Cc1cccc(CNC(=O)C2COC2)c1
2.9	O=C([C@H]1CCCCN1)N1CCN(c2nc(NCc3ccc(Cl)cc3Cl)c3cccnc3n2)CC1
4.4	COc1cccc2c1c(NS(=O)(=O)c1ccc(Cl)s1)nn2Cc1cccc(CNC(=O)C2CCOCC2)c1
3	COc1cccc2c1c(NS(=O)(=O)c1ccc(Cl)s1)nn2Cc1cccc(CNC(C)=O)n1
4.3	COc1cccc2c1c(NS(=O)(=O)c1ccc(Cl)s1)nn2Cc1cccc(CNC2COC2)c1
2.6	COc1cccc2c1c(NS(=O)(=O)c1ccc(Cl)s1)nn2Cc1cc(CNC(C)=O)ccn1
4.8	CC(=O)NCc1cccc(Cn2nc(NS(=O)(=O)c3ccc(Cl)s3)c3c(C(C)=O)cccc32)c1
4.1	COc1cc(F)cc2c1c(NS(=O)(=O)c1ccc(Cl)s1)nn2Cc1cccc(CNC(C)=O)c1
3.9	COc1cccc2c1c(NS(=O)(=O)c1ccc(Cl)s1)nn2Cc1cccc(CNC(=O)[C@H]2COCCN2)c1
2.9	COc1ccc(COc2nc(Br)cnc2NS(=O)(=O)c2ccc(C)cc2)cc1OCCN(C)C
2.5	COc1cccc2c1c(NS(=O)(=O)c1ccc(Cl)s1)nn2Cc1ccnc(CNC(C)=O)c1
4.9	COc1cccc2c1c(NS(=O)(=O)c1ccc(Cl)s1)nn2Cc1cccc(CNC(=O)C2CCCO2)c1 (stereo not given)
4	COc1ccc(F)c2c1c(NS(=O)(=O)c1ccc(Cl)s1)nn2Cc1cccc(CNC(C)=O)c1
4.1	COc1c(F)ccc2c1c(NS(=O)(=O)c1ccc(Cl)s1)nn2Cc1cccc(CNC(=O)C(C)(C)O)c1
4.1	COc1c(F)ccc2c1c(NS(=O)(=O)c1ccc(Cl)s1)nn2Cc1cccc(CNC(C)=O)c1
4.5	COc1cccc2c1c(NS(=O)(=O)c1ccc(Cl)s1)nn2Cc1cccc(CNC(=O)C2CCO2)c1 (stereo not given)

biological target: T1, C-C chemokine receptor type 4; assay: Antagonist activity at human recombinant CCR4 receptor expressed in CHO cell membranes by [35S]GTPgammaS binding assay; format: functional; conditions: not given

IC50 [nM]	Structure (SMILES)
20	COc1cccc2c1c(NS(=O)(=O)c1ccc(Cl)s1)nn2Cc1cccc(CNC(=O)C2COC2)c1
31.6	COc1cccc2c1c(NS(=O)(=O)c1ccc(Cl)s1)nn2Cc1cccc(CNC(=O)C2CCOCC2)c1
126	COc1cccc2c1c(NS(=O)(=O)c1ccc(Cl)s1)nn2Cc1cccc(CNC(C)=O)n1
251	COc1cccc2c1c(NS(=O)(=O)c1ccc(Cl)s1)nn2Cc1cccc(CNC2COC2)c1
158	COc1cccc2c1c(NS(=O)(=O)c1ccc(Cl)s1)nn2Cc1cc(CNC(C)=O)ccn1
100	CC(=O)NCc1cccc(Cn2nc(NS(=O)(=O)c3ccc(Cl)s3)c3c(C(C)=O)cccc32)c1
39.8	COc1cc(F)cc2c1c(NS(=O)(=O)c1ccc(Cl)s1)nn2Cc1cccc(CNC(C)=O)c1
25.1	COc1cccc2c1c(NS(=O)(=O)c1ccc(Cl)s1)nn2Cc1cccc(CNC(=O)[C@H]2COCCN2)c1
100	COc1cccc2c1c(NS(=O)(=O)c1ccc(Cl)s1)nn2Cc1ccnc(CNC(C)=O)c1
39.8	COc1cccc2c1c(NS(=O)(=O)c1ccc(Cl)s1)nn2Cc1cccc(CNC(=O)C2CCCO2)c1 (stereo not given)
79.4	COc1ccc(F)c2c1c(NS(=O)(=O)c1ccc(Cl)s1)nn2Cc1cccc(CNC(C)=O)c1
39.8	COc1c(F)ccc2c1c(NS(=O)(=O)c1ccc(Cl)s1)nn2Cc1cccc(CNC(=O)C(C)(C)O)c1
12.6	COc1c(F)ccc2c1c(NS(=O)(=O)c1ccc(Cl)s1)nn2Cc1cccc(CNC(C)=O)c1
31.6	COc1cccc2c1c(NS(=O)(=O)c1ccc(Cl)s1)nn2Cc1cccc(CNC(=O)C2CCO2)c1 (stereo not given)

same assay, conditions: cho

pIC50	Structure (SMILES)
8.2	COc1cccc2c1c(NS(=O)(=O)c1ccc(Cl)s1)nn2Cc1cccc(CNC(=O)C2COCCN2C)c1 (single isomer, unassigned; isomer A)

— ChEMBL document CHEMBL2321840, “Synthesis and structure-activity relationships of indazole arylsulfonamides as allosteric CC-chemokine receptor 4 (CCR4) antagonists” (J Med Chem, 2013)
